Measured values reported in ChEMBL document CHEMBL4020710, “Discovery and evaluation of the hybrid of bromophenol and saccharide as potent and selective protein tyrosine phosphatase 1B inhibitors” (Eur J Med Chem, 2017).
Activity calls are given as the source filed them. The rule behind the calls is not given here.

Columns and labels:
[1] = molecular target: T1, Tyrosine-protein phosphatase non-receptor type 1 (Homo sapiens, UniProt P18031); assay: Inhibition of recombinant PTP1B (unknown origin) using p-NPP as substrate after 30 mins by UV-spectroscopic analysis
T1 sequence (P18031 whole entry): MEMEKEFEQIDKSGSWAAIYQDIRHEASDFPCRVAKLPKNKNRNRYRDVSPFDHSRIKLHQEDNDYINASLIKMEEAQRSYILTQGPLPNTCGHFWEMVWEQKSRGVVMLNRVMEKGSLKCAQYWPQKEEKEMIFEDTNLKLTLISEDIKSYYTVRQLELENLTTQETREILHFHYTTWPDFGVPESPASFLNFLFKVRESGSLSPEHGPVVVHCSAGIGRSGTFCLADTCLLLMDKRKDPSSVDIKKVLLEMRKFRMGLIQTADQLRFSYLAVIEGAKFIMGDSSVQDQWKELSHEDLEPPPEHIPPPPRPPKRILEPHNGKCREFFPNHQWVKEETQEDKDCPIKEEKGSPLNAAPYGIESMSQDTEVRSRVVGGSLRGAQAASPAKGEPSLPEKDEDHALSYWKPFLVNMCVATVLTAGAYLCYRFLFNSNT

[2] = molecular target: T2, Tyrosine-protein phosphatase non-receptor type 1 (Homo sapiens) (UniProt P18031); assay: Inhibition of recombinant PTP1B (unknown origin) at 10 uM using p-NPP as substrate after 30 mins by UV-spectroscopic analysis
T2 sequence (whole entry): T1 sequence (P18031 whole entry)

[3] = molecular target: T3, Tyrosine-protein phosphatase non-receptor type 2 (Homo sapiens, UniProt P17706); assay: Inhibition of TCPTP (unknown origin)
T3 sequence (P17706 whole entry): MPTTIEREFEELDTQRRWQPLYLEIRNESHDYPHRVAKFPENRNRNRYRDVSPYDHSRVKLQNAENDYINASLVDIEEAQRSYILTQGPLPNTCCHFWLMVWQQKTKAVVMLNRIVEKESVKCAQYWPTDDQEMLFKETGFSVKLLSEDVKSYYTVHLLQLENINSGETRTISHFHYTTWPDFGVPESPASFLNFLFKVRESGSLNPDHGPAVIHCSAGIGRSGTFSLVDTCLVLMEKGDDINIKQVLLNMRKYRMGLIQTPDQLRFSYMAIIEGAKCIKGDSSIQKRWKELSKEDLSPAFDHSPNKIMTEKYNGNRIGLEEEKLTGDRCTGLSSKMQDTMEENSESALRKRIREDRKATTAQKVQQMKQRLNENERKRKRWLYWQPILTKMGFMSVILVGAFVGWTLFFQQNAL

Homo sapiens = species on record: Homo sapiens; assay: Selectivity ratio of IC50 for TCPTP (unknown origin) to IC50 for recombinant PTP1B (unknown origin)
[4] = molecular target: T4, Receptor-type tyrosine-protein phosphatase F (Homo sapiens, UniProt P10586); assay: Inhibition of PTPLAR (unknown origin) at 20 ug/ml
T4 sequence (P10586 whole entry): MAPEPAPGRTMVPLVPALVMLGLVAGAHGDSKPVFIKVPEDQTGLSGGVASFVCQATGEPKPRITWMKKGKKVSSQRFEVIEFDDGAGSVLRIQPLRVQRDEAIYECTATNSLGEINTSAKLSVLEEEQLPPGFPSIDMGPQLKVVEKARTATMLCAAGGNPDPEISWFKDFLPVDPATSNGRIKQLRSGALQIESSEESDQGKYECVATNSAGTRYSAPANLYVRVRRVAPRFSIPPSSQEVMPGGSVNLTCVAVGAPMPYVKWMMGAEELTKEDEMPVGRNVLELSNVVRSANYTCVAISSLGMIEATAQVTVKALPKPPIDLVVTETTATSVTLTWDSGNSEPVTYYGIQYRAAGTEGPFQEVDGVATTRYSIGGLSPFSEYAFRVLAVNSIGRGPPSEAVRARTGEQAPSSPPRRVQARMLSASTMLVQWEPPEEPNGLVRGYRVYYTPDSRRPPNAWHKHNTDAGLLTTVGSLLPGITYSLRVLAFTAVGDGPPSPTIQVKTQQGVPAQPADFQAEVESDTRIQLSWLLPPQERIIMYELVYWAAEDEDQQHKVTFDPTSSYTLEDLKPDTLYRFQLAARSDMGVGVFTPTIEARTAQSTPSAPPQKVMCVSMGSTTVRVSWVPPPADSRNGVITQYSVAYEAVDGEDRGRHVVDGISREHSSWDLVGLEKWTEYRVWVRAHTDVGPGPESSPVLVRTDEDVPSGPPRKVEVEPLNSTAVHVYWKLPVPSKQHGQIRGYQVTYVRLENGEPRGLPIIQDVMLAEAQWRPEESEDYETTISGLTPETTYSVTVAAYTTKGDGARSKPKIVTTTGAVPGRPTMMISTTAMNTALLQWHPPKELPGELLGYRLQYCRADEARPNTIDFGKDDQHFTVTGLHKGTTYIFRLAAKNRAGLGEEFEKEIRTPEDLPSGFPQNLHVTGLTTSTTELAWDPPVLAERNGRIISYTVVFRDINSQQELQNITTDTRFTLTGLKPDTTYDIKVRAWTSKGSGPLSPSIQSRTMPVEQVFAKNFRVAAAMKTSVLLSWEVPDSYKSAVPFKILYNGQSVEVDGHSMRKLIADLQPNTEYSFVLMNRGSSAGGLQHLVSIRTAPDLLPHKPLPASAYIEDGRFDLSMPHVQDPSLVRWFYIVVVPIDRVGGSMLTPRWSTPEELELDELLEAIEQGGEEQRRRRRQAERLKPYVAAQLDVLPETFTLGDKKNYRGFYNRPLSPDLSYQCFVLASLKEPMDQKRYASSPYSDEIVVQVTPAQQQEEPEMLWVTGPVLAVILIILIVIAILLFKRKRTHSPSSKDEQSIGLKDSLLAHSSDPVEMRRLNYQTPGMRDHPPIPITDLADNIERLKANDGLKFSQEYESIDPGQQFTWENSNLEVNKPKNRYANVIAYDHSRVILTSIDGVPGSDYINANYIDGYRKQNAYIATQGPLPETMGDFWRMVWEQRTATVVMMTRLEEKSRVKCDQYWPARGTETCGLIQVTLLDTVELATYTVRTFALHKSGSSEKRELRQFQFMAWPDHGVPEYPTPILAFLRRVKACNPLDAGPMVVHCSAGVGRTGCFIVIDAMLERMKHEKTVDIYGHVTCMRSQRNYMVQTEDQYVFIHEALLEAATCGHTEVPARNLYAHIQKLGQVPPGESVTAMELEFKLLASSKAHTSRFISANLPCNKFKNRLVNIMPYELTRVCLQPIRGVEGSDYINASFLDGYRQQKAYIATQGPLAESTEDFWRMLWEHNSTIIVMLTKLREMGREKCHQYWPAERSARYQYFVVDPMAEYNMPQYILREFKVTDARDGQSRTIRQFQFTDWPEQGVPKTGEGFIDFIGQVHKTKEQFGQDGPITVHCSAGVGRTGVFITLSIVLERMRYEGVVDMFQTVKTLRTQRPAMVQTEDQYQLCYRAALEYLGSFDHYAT

[5] = molecular target: T5, Tyrosine-protein phosphatase non-receptor type 11 (Homo sapiens, UniProt Q06124); assay: Inhibition of SHP2 (unknown origin)
T5 sequence (Q06124 whole entry): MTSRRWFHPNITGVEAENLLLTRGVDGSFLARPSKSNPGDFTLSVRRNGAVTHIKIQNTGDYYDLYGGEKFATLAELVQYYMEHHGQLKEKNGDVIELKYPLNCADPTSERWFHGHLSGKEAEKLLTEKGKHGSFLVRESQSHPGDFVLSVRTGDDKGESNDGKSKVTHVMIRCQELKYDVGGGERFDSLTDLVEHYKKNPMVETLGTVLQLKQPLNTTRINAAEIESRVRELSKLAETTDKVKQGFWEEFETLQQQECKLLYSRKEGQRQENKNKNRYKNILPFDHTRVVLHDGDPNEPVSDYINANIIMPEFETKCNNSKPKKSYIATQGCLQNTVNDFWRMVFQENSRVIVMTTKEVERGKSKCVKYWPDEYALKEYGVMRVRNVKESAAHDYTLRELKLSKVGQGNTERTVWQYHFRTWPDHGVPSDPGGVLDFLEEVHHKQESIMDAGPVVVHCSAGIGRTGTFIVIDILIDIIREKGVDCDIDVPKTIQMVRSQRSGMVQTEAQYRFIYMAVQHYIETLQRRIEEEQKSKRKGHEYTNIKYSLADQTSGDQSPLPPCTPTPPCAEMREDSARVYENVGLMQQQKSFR

[6] = molecular target: T4, Receptor-type tyrosine-protein phosphatase F; assay: Inhibition of PTPLAR (unknown origin)
C2C12 (Mus musculus) = assay: Drug absorption in mouse C2C12 myotubes assessed per million cells at 10 uM after 8 hrs by HPLC analysis; settings: c2c12, 8 h
C2C12 [7] = assay: Effect on total Akt in mouse C2C12 cells at 0.1 to 1 uM after 8 hrs by Western blot analysis; format: ADME, cell-based; settings: c2c12, 8 h
[8] = molecular target: T2, Tyrosine-protein phosphatase non-receptor type 1 (Homo sapiens); assay: Competitive inhibition of PTP1B (unknown origin) using p-NPP as substrate after 30 mins by Lineweaver-Burk plot analysis
[9] = Drug uptake in mouse C2C12 cells at 10 uM after 8 hrs by HPLC analysis; format: ADME, cell-based; settings: c2c12, 8 h
Procedure, shortened: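 C2C12 myotubes were exposed to 10 μM for 8 h, with DMSO-treated cells as the control. The medium was then removed and the cells disrupted. An equal amount of internal standard was added, cell debris was removed by filtration, and intracellular compound was quantified by HPLC.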

[10] = molecular target: T6, Tyrosine-protein phosphatase non-receptor type 1 (Mus musculus) (UniProt P35821); assay: Inhibition of PTP1B in mouse C2C12 cells assessed as increase in IRbeta phosphorylation at Y1146 residues in mouse C2C12 cells at 0.1 to 1 uM after 8 hrs by Western blot analysis; format: cell-based
T6 sequence (whole entry): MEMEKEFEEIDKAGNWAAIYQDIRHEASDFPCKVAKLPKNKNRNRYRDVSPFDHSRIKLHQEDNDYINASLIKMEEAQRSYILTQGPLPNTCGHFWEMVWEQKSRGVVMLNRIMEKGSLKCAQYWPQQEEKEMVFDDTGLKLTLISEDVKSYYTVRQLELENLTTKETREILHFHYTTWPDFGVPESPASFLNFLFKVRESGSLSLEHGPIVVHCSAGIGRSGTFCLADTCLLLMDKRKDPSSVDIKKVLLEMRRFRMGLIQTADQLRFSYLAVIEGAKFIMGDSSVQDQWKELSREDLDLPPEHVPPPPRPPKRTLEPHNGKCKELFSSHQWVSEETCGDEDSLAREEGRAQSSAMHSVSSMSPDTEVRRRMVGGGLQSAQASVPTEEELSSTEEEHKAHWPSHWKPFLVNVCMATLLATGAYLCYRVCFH

[11] = molecular target: T6, Tyrosine-protein phosphatase non-receptor type 1 (Mus musculus); assay: Inhibition of PTP1B in mouse C2C12 cells assessed as increase in IRS1 phosphorylation at Y632 residues at 0.25 to 1 uM after 8 hrs by Western blot analysis; format: cell-based
[12] = molecular target: T6, Tyrosine-protein phosphatase non-receptor type 1 (Mus musculus); assay: Inhibition of PTP1B in mouse C2C12 cells assessed as increase in Akt phosphorylation at S473 residues in mouse C2C12 cells at 0.1 to 1 uM after 8 hrs by Western blot analysis; format: cell-based
C2C12 [13] = assay: Effect on total IRbeta in mouse C2C12 cells at 0.1 to 1 uM after 8 hrs by Western blot analysis; format: ADME, cell-based; settings: c2c12, 8 h
[14] = molecular target: T2, Tyrosine-protein phosphatase non-receptor type 1 (Homo sapiens); assay: Binding affinity to human PTP1B (1 to 321 residues) at 50 uM by SPR assay

Row | Compound | IC50 [1] [µM] | inhibition [2] [%] | other results
1 | COc1cc(C(=O)OC[C@H]2OC(OC(=O)c3cc(Br)c(O)c(OC)c3)[C@H](OC(=O)c3cc(Br)c(O)c(OC)c3)[C@@H]2OC(=O)c2cc(Br)c(O)c(OC)c2)cc(Br)c1O (stereo not given in full) | 1.5 |  | 
2 | O=C(O[C@@H]1OC[C@@H](OC(=O)c2cc(O)c(O)c(Br)c2)[C@H](OC(=O)c2cc(O)c(O)c(Br)c2)[C@H]1OC(=O)c1cc(O)c(O)c(Br)c1)c1cc(O)c(O)c(Br)c1 | 0.2 | 99 | 
3 | O=C(OCC(COC(=O)c1cc(O)c(O)c(Br)c1)OC(=O)c1cc(O)c(O)c(Br)c1)c1cc(O)c(O)c(Br)c1 | 0.24 | 95.5 | IC50 [3]: 1.98 µM; Ratio IC50 (Homo sapiens): 8; inhibition [4]: < 25%; IC50 [5]: 4.53 µM; IC50 [6]: Not Active
4 | COc1cc(C(=O)O[C@@H]2OC[C@@H](OC(=O)c3cc(Br)c(O)c(OC)c3)[C@H](OC(=O)c3cc(Br)c(O)c(OC)c3)[C@H]2OC(=O)c2cc(Br)c(O)c(OC)c2)cc(Br)c1O | 0.75 |  | 
5 | COc1cc(C(=O)OCCOC(=O)c2cc(Br)c(O)c(OC)c2)cc(Br)c1O | > 20 |  | 
6 | CC(C)(C)[Si](C)(C)Oc1cc(C(=O)O)cc(Br)c1O[Si](C)(C)C(C)(C)C |  | 24.2 | 
7 | O=C(OC[C@H]1OC(OC(=O)c2cc(O)c(O)c(Br)c2)[C@H](OC(=O)c2cc(O)c(O)c(Br)c2)[C@@H]1OC(=O)c1cc(O)c(O)c(Br)c1)c1cc(O)c(O)c(Br)c1 (stereo not given in full) | 0.19 | 96.4 | IC50 [3]: 5.94 µM; Ratio IC50 (Homo sapiens): 32; Drug absorption (C2C12 (Mus musculus)): 74 pmol; inhibition [4]: < 25%; Activity (C2C12 [7]): Non-Toxic; inhibition [8]: Active; Drug uptake [9]: 36.9%; inhibition [10]: Active; IC50 [5]: 15.9 µM; inhibition [11]: Active; inhibition [12]: Active; Activity (C2C12 [13]): Non-Toxic; Activity [14]: Active; IC50 [6]: Not Active
8 | COc1cc(C(=O)OCC(COC(=O)c2cc(Br)c(O)c(OC)c2)OC(=O)c2cc(Br)c(O)c(OC)c2)cc(Br)c1O | 8.45 |  | 
9 | O=C(OC1OC[C@@H](OC(=O)c2ccc(O)c(O)c2)[C@H](OC(=O)c2ccc(O)c(O)c2)[C@H]1OC(=O)c1ccc(O)c(O)c1)c1ccc(O)c(O)c1 (stereo not given in full) | 3 |  | 
10 | COc1cc(C(=O)OC[C@H]2OC(OC(=O)c3cc(Br)c(OC)c(OC)c3)[C@H](OC(=O)c3cc(Br)c(OC)c(OC)c3)[C@@H]2OC(=O)c2cc(Br)c(OC)c(OC)c2)cc(Br)c1OC (stereo not given in full) | 3.41 |  | 
11 | CC(C)(C)[Si](C)(C)Oc1cc(C(=O)OC[C@H]2OC(OC(=O)c3cc(Br)c(O[Si](C)(C)C(C)(C)C)c(O[Si](C)(C)C(C)(C)C)c3)[C@H](OC(=O)c3cc(Br)c(O[Si](C)(C)C(C)(C)C)c(O[Si](C)(C)C(C)(C)C)c3)[C@@H]2OC(=O)c2cc(Br)c(O[Si](C)(C)C(C)(C)C)c(O[Si](C)(C)C(C)(C)C)c2)cc(Br)c1O[Si](C)(C)C(C)(C)C (stereo not given in full) |  | 43.6 | 
12 | COc1cc(C(=O)OC2OC[C@@H](OC(=O)c3cc(Br)c(OC)c(OC)c3)[C@H](OC(=O)c3cc(Br)c(OC)c(OC)c3)[C@H]2OC(=O)c2cc(Br)c(OC)c(OC)c2)cc(Br)c1OC (single isomer, unassigned) | 1.11 |  | Activity [14]: inactive
13 | COc1cc(C(=O)OCCOC(=O)c2cc(Br)c(OC)c(OC)c2)cc(Br)c1OC | > 20 |  | 
14 | CC(C)(C)[Si](C)(C)Oc1cc(C(=O)OCC(COC(=O)c2cc(Br)c(O[Si](C)(C)C(C)(C)C)c(O[Si](C)(C)C(C)(C)C)c2)OC(=O)c2cc(Br)c(O[Si](C)(C)C(C)(C)C)c(O[Si](C)(C)C(C)(C)C)c2)cc(Br)c1O[Si](C)(C)C(C)(C)C |  | 12 | 
15 | O=C(OCCOC(=O)c1ccc(O)c(O)c1)c1ccc(O)c(O)c1 | > 20 |  | 
16 | O=C(OCCOC(=O)c1cc(O)c(O)c(Br)c1)c1cc(O)c(O)c(Br)c1 |  | 25 | 
17 | O=C(OCC(COC(=O)c1ccc(O)c(O)c1)OC(=O)c1ccc(O)c(O)c1)c1ccc(O)c(O)c1 | 12.3 |  | 
18 | O=C(OC[C@H]1OC(OC(=O)c2ccc(O)c(O)c2)[C@H](OC(=O)c2ccc(O)c(O)c2)[C@@H]1OC(=O)c1ccc(O)c(O)c1)c1ccc(O)c(O)c1 (stereo not given in full) | 2.2 |  | 
19 | COc1cc(C(=O)OCC(COC(=O)c2cc(Br)c(OC)c(OC)c2)OC(=O)c2cc(Br)c(OC)c(OC)c2)cc(Br)c1OC | > 20 |  | Activity [14]: inactive
20 | CC(C)(C)[Si](C)(C)Oc1cc(C(=O)OC2OC[C@@H](OC(=O)c3cc(Br)c(O[Si](C)(C)C(C)(C)C)c(O[Si](C)(C)C(C)(C)C)c3)[C@H](OC(=O)c3cc(Br)c(O[Si](C)(C)C(C)(C)C)c(O[Si](C)(C)C(C)(C)C)c3)[C@H]2OC(=O)c2cc(Br)c(O[Si](C)(C)C(C)(C)C)c(O[Si](C)(C)C(C)(C)C)c2)cc(Br)c1O[Si](C)(C)C(C)(C)C (stereo not given in full) |  | 41.9 | 
21 | CC(C)(C)[Si](C)(C)Oc1cc(C(=O)OCCOC(=O)c2cc(Br)c(O[Si](C)(C)C(C)(C)C)c(O[Si](C)(C)C(C)(C)C)c2)cc(Br)c1O[Si](C)(C)C(C)(C)C |  | 32.8 | 
